Measured values published in ChEMBL document CHEMBL1671842, “Synthesis and antibacterial activity of a novel class of 15-membered macrolide antibiotics, "11a-azalides"” (2011).
Values after ≈ are worked out from the molar mass of the structure shown.

How the values were obtained:
Streptococcus pneumoniae [1] = assay: Antibacterial activity against erythromycin-susceptible Streptococcus pneumoniae ATCC 49619; assay type: functional
Summary of the method: (§1)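 MIC by broth microdilution following CLSI (formerly NCCLS) guidelines for S. pneumoniae.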

Streptococcus pneumoniae [2] = assay: Antibacterial activity against erythromycin-resistant Streptococcus pneumoniae 205; assay type: functional; summary of the method: as §1

| Compound | MIC (Streptococcus pneumoniae [1]) [µg/mL] | MIC (Streptococcus pneumoniae [2]) [µg/mL] |
| --- | --- | --- |
| CO[C@]1(C)C[C@H](O[C@H]2[C@H](C)[C@@H](O[C@@H]3O[C@H](C)C[C@H](N(C)C)[C@H]3O)[C@@](C)(O)C[C@@H](C)[C@H](O)[C@H](C)CN(C)C[C@H](COCc3ccccc3)OC(=O)[C@@H]2C)O[C@@H](C)[C@@H]1O | 0.12 (≈ 0.148 µM) | 32 (≈ 39.5 µM) |
| CC[C@H]1OC(=O)[C@H](C)[C@@H](O[C@H]2C[C@@](C)(OC)[C@@H](O)[C@H](C)O2)[C@H](C)[C@@H](O[C@@H]2O[C@H](C)C[C@H](N(C)C)[C@H]2O)[C@](C)(OC)C[C@@H](C)C(=O)[C@H](C)[C@@H](O)[C@]1(C)O [CLARITHROMYCIN] | 0.03 (≈ 0.0401 µM) | > 128 |
| CO[C@]1(C)C[C@H](O[C@H]2[C@H](C)[C@@H](O[C@@H]3O[C@H](C)C[C@H](N(C)C)[C@H]3O)[C@@](C)(O)C[C@@H](C)[C@H](O)[C@H](C)CN(C)C[C@@H](COCc3ccccc3)OC(=O)[C@@H]2C)O[C@@H](C)[C@@H]1O | 1 (≈ 1.23 µM) | 64 (≈ 78.9 µM) |
| CO[C@]1(C)C[C@H](O[C@H]2[C@H](C)[C@@H](O[C@@H]3O[C@H](C)C[C@H](N(C)C)[C@H]3O)[C@@](C)(O)C[C@@H](C)[C@H](O)[C@H](C)CN(C)CCOC(=O)[C@@H]2C)O[C@@H](C)[C@@H]1O | 4 (≈ 5.79 µM) | > 128 |
| CO[C@]1(C)C[C@H](O[C@H]2[C@H](C)[C@@H](O[C@@H]3O[C@H](C)C[C@H](N(C)C)[C@H]3O)[C@@](C)(O)C[C@@H](C)[C@H](O)[C@H](C)CN(C)[C@@H](COCc3ccccc3)COC(=O)[C@@H]2C)O[C@@H](C)[C@@H]1O | 2 (≈ 2.47 µM) | 128 (≈ 158 µM) |
